From PubChem
This is a sample that favours compounds with a hit; in the whole collection about 2.1% have one here.
Autophagy mod: modulators of autophagy; MEF GFP-LC3 puncta imaging; test concentration mostly 10 µM; calls only at 10 µM (by protocol); hit rate 0.98% among 190,000;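 active means percentage of spot-positive cells more than 3 SD above its plate mean, without a fluorescence outlier flag or 80% toxicity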;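 further: spot-positive cell cutoff set from DMSO-treated cells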
ABCG2 block: blocks JC-1 efflux by human ABCG2 transporter; Q9UNQ0; IgMXP3 cells, flow cytometry; inhibition, % at 6.6 µM; hit rate 0.1% among 190,000;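 active means inhibition above 80%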;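 further: 0% = DMSO and 100% = nicardipine control wells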
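Test system: IgMXP3 cells (ABCG2) mixed with DDAO far-red-labelled CCRF-Adr cells (ABCB1). Reagent: JC-1 transporter substrate. Compound dosing: single test compound dose, 6.6 µM final. Times: 10 min compound exposure, 25 °C. Detection: flow cytometry of retained JC-1 fluorescence. Read-out basis: efflux inhibition in percent versus controls. Controls: nicardipine and DMSO wells.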
Arbovirus anti: blocks arbovirus infection | arbovirus infection cell-based antiviral screen | hit rate 0.37% among 200,000 | inhibition, % at 10 µM; in the data active means inhibition above about 30%
MT stabilize HCS: microtubule stabilizers in HeLa cells; HeLa tubulin immunostaining HCS, 24 h; share of cells brighter than vehicle mean+2SD; % tubulin-high responders, % at 10 µM; hit rate 0.83% among 200,000; AID 2205;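 active means plate Z-score above 3 for both tubulin-high and condensed-nucleus cell shares, with cell loss under 80%, at 10 µM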;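 further: anti alpha tubulin signal scored within the nucleus-defined area of each cell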
ABCB1 block: blocks JC-1 efflux by human ABCB1 transporter. P08183. CCRF-Adr cells, flow cytometry. inhibition, % at 6.6 µM. hit rate 0.067% among 190,000; in the data active means inhibition above about 40%;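 further: 0% = vehicle and 100% = reference inhibitor; higher value means more JC-1 retained so stronger ABCB1 efflux block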
Target sequence (P08183 whole entry, looked up): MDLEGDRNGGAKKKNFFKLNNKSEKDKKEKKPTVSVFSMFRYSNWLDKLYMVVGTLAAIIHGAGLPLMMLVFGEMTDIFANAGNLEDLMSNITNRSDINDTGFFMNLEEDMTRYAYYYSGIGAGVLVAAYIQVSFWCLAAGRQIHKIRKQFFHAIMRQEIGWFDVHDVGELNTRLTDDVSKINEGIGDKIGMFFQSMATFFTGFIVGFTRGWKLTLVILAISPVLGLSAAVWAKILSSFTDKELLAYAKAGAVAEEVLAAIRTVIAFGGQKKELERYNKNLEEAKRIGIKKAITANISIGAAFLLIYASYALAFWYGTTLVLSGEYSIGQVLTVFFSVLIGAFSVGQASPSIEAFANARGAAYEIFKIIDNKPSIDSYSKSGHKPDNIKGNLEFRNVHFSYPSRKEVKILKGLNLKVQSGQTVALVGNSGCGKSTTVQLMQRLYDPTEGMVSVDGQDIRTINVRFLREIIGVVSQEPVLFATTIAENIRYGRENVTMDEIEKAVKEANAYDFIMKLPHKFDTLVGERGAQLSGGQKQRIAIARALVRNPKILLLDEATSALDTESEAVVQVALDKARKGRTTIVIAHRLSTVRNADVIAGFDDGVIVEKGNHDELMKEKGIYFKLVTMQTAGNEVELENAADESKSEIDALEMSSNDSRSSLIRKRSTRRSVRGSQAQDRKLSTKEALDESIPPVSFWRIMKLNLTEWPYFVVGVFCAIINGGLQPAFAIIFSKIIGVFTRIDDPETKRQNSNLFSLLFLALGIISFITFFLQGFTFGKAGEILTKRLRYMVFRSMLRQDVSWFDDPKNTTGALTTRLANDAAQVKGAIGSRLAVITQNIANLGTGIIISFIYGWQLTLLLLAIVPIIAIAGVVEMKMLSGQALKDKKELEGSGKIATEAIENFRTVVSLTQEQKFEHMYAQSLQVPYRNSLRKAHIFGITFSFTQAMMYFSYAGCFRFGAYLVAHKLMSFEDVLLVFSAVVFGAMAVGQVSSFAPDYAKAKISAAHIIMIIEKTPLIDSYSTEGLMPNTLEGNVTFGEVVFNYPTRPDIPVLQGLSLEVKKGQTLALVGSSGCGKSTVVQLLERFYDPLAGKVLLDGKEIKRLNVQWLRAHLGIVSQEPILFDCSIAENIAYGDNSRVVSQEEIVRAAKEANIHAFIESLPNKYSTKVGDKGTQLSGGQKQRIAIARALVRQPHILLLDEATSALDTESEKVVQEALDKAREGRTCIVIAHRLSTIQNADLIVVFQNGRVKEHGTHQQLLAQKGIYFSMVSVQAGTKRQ
bCat nuc transl: modulators of beta-catenin nuclear translocation | HeLa beta-catenin nuclear translocation, immunofluorescence imaging | nuclear translocation activity, % at 5 µM | hit rate 0.3% among 190,000;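 active means nuclear translocation activity above 50% at 5 µM, with a well cell count of 50 or more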;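 further: per-cell ratio of nuclear to cytoplasmic median beta-catenin stain intensity; plate controls were DMSO negative control for no effect and GSK-3 inhibitor IX positive control for full effect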
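Technique: fluorescence imaging of beta-catenin antibody stain plus DAPI / Material: human HeLa cell line / Incubation: compound treatment 24 h, 37°C, 5% CO2 / Read-out basis: % activation of per-cell nuclear versus cytoplasmic median beta-catenin signal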
An asterisk follows results filed as active; i = inactive; · = no result given; + = active, no number.

SMILES | Autophagy mod | ABCG2 block | Arbovirus anti | MT stabilize HCS | ABCB1 block | bCat nuc transl
CC(C)(C)c1ccc(NC(=O)Cn2cnc3cc([N+](=O)[O-])ccc3c2=O)cc1 | + | -1 | 5 | 2 | 0 | 1
CN1CCN(C(CNS(=O)(=O)c2ccc(F)cc2)c2cccnc2)CC1 (stereo not given) | i | 5 | 2 | 4 | 0 | -3
CCCN1C(=O)/C(=C/c2c(NCCCOCC)nc3c(C)cccn3c2=O)SC1=S | + | 63 | -9 | 10 | 68* | -4
CCOc1ccc(-n2cc(-c3ccccc3)c3c(N4CCOCC4)ncnc32)cc1 | + | -1 | -24 | 4 | 0 | 1
Nc1nc(N2CCCCC2)c(C=O)c(N2CCCCC2)n1 | + | 0 | 9 | 6 | 0 | 0
O=C(NC1CCCCC1)c1nn2c(C(F)(F)F)cc(-c3ccco3)nc2c1Br | + | 1 | 6 | 2 | -1 | 0
O=C(COC(=O)c1cc(=O)c2ccccc2o1)NCC1CCCCC1 | i | 9 | 9 | 3 | 1 | 0
Brc1ccccc1-c1nnc2sc(-c3ccc4c(c3)OCCO4)nn12 | i | 0 | -20 | 38* | 0 | ·
CCCC1CCc2c(sc(N)c2C(N)=O)C1 (stereo not given) | i | 3 | 3 | 2 | 1 | ·
Oc1ccccc1CNCCCNCc1ccccc1O | i | 0 | 44* | 4 | 0 | 3
COc1cccc(C2=NOC(C(=O)NCc3ccco3)C2)c1 (stereo not given) | i | 3 | -21 | 10 | 0 | ·
COc1ccc(NC(=S)NNC(=O)c2ccccc2OC(F)F)cc1 | i | 0 | -21 | 36* | 0 | 16
C(=N\c1c(-c2ccccc2)nc2n1CCS2)/c1ccccc1 | i | 8 | -3 | 2 | 1 | -1
COc1ccc(-c2noc(-c3ccoc3C)n2)cc1 | i | 2 | -16 | 10* | 0 | 2
O=C(c1ccccc1)c1ccc(OCCCCN2CCCCC2)cc1 | i | -1 | 1 | 1 | 0 | 2
CCN1CCN(c2cc(C)c3cc(NC(=S)N4CCCCC4)ccc3n2)CC1 | i | 1 | -25 | 6 | 0 | 1
O=C(N/N=C/c1ccc2c(c1)OCO2)c1cc(-c2ccccc2)nc2ccccc12 | i | 0 | -21 | 29* | 0 | 1
Cc1ccc(S(=O)(=O)N2CCC(c3nc4c(nnn4Cc4ccccc4)c(=O)[nH]3)CC2)cc1 | + | 1 | 7 | 2 | 0 | 1
Cc1noc(C)c1S(=O)(=O)N1CCN(c2ccccc2)CC1 | i | 1 | 1 | 3 | 0 | ·
CCOC(=O)c1ccc(NC2=CC(=O)CC(c3ccco3)C2)cc1 (stereo not given) | i | 6 | 3 | 3 | 0 | -1
CCC1=NN(C(=O)Cc2ccc([N+](=O)[O-])cc2)C(O)(C(C)(C)C)C1 (stereo not given) | + | 5 | 17 | 2 | 1 | -1
COc1cc([N+](=O)[O-])ccc1NC(=O)CC1SC(=Nc2ccc(F)cc2)N(CCC2=CCCCC2)C1=O (stereo not given) | i | 4 | 48* | 2 | 1 | 2
COc1cc(NC(=O)C2CCCCN2)ccc1OCC(C)C (stereo not given) | i | 1 | 1 | 3 | 0 | ·
COc1ccc(C2C(C#N)=C(N)Oc3cc(O)ccc32)cc1OC (stereo not given) | i | -3 | -5 | 7 | 0 | -2
CCn1c(SCC(=O)Nc2cc3oc4ccccc4c3cc2OC)nnc1-c1cccs1 | i | 3 | 10 | 5 | 2 | ·
SMILES | Autophagy mod | ABCG2 block | Arbovirus anti | MT stabilize HCS | ABCB1 block | bCat nuc transl
COc1ccc2[nH]c(C)c(CCNC(=S)Nc3cccc(C)c3)c2c1 | i | 2 | -2 | 5 | 0 | -5
Cn1c(=O)c2c(nc(N3CCNCC3)n2Cc2cccc3ccccc23)n(C)c1=O | + | 2 | -10 | 2 | 1 | 3
Cc1nc2ccccc2n1/N=C/c1ccc([N+](=O)[O-])s1 | i | 31 | -32 | 10* | 1 | 5
COc1ccc(N/N=C(\C=N\O)C(=O)c2ccc(OC)cc2)cc1 | + | -1 | -3 | 38* | 0 | ·
O=C(NCCCN1CCN(c2ccccc2F)CC1)C1CCCN(S(=O)(=O)c2cnc[nH]2)C1 (stereo not given) | + | 3 | 5 | 3 | 1 | ·
COc1ccc([N+](=O)[O-])cc1N(CC(O)CN(CC(C)C)CC(C)C)S(=O)(=O)c1ccccc1 (stereo not given) | i | 0 | -17 | 1 | 1 | 1
COCc1c(Br)c(C)nc(OCC(=O)N/N=C/c2cc(C)n(-c3ccc([N+](=O)[O-])cc3)c2C)c1C#N | i | 21 | 3 | 3 | 1 | -2
CCCN(CCC)CC(O)Cn1c2ccccc2c2ccccc21 (stereo not given) | i | 0 | 4 | 3 | 0 | 0
CN1/C(=C\C=[N+](C)c2ccccc2)C(C)(C)c2ccccc21 | i | 4 | 14 | 1 | 1 | ·
COc1ccc(C2CC(c3cccs3)=NN2c2ccc(C=O)cc2)cc1 (stereo not given) | + | -12 | -29 | 1 | 3 | -1
O=C1c2[nH]nc(-c3ccccc3O)c2C(c2ccc(F)cc2)N1CC1CCCO1 (stereo not given) | i | 6 | 33* | 4 | 2 | -4
Cc1ccc(C(=O)Nc2ccccc2SCC2CSc3nc4ccccc4c(=O)n32)cc1 (stereo not given) | i | 11 | 42* | 2 | 1 | ·
Cc1ccc(SCC(=O)Nc2ccc(S(=O)(=O)Nc3nccs3)cc2)cc1 | + | -7 | 12 | 4 | -1 | -1
CCN(CC)S(=O)(=O)c1ccc(OCC(=O)NC2CCS(=O)(=O)C2)c([N+](=O)[O-])c1 (stereo not given) | i | 2 | 2 | 3 | 0 | 5
CCCN(CCC)CCCNC(=S)Nc1ccc2nc(N3CCN(C)CC3)cc(C)c2c1 | + | -2 | -22 | 3 | -1 | -3
CCSc1nc2ccccc2c(=O)n1-c1c(C)n(C)n(-c2ccccc2)c1=O | i | 2 | -1 | 5 | 0 | 1
COc1cccc(CNCCc2c[nH]c3ccccc23)c1OCc1ccccc1 | i | 26 | -36 | 4 | 3 | 0
COc1cccc(CNC23CC4CC(CC(C4)C2)C3)c1OCc1ccccc1 | + | 9 | -20 | 3 | 1 | -5
O=C(NCc1ccc(F)cc1)C1CCN(S(=O)(=O)N2CCCCC2)CC1 | i | 0 | 1 | 5 | 0 | 1
O=C(O)c1cnc(-c2ccccc2)nc1Sc1ccc(Cl)cc1 | i | 0 | 66* | 2 | 0 | -2
COc1ccc(Nc2nc(N3CCCC3)nc3ccccc23)c(OC)c1 | + | 9 | -46 | 3 | 5 | ·
